Experimental data reported in ChEMBL document CHEMBL4513216, “Probing the Open Global Health Chemical Diversity Library for Multistage-Active Starting Points for Next-Generation Antimalarials” (ACS Infect Dis, 2020).

Experiment: Toxicity liver stage against HepG2, at 10uM
Format: cell-based
Design: test concentration 10 uM, cell line HepG2-A16-CD81EGFP
Details: human, HepG2-A16-CD81EGFP cells; read-out: INHIBITION
In short: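 Uninfected HepG2-A16-CD81EGFP cells, 3 × 10^3 per well, 1536-well, plated on prespotted compound at 10 μM final, parasite-free screening media added to match infected plates; puromycin 10 μM positive, DMSO 0.5% negative; run in parallel with 48 h PbLuc assay at 37 °C, 5% CO2; viability by CellTiter-Glo luminescence, normalized to controls.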

In order of falling cytotoxicity at 10 µM:
1. CCC(=O)N1CSCC1C(=O)N(C)CCc1ccccc1 (configuration not stated)  19.5%
2. CCn1cc2c(n1)C(COCC1CC1)CN(C(=O)c1ccco1)C2 (configuration not stated)  17.6%
3. O=S1(=O)CCCN1Cc1coc(-c2cccs2)n1  17.5%
4. CNC(=O)c1ccc2c(c1)C1(CCN(C(C)C)CC1)C(=O)N2  12.6%
5. Cc1nc(-c2nnc[nH]2)sc1C(=O)N1CCCC1c1cccs1 (configuration not stated)  11.1%
6. CN1CCN(C(=O)c2cc(C#N)cs2)c2ccccc2C1  10.2%
7. CCn1c(CN(C)C(=O)c2ccc(O)nc2)nc2ccccc21  10.2%
8. COc1ccnc(NC(=O)c2cscn2)c1  9.72%
9. CC1CCN(C(=O)c2cnn3c(-c4ccco4)ccnc23)CC1  8.77%
10. Cc1ccc(S(=O)(=O)N2CCN(C)C3(CCC(=O)N(C)CC3)C2)s1 (configuration not stated)  8.63%
11. Cc1cnc(C(=O)N2CCc3c(nc(-c4ccncc4)[nH]c3=O)C2)cn1  8.62%
12. N#CC1C(=O)Nc2c(cnn2C2CCCC2)C12CCCCC2 (configuration not stated)  8.46%
13. Cc1ncc2c(n1)CN(CC(O)COc1ccc(C#N)cc1)CC2 (configuration not stated)  7.45%
14. CN(CC(=O)N1CCCC1)C(=O)c1cccn1CCc1ccccc1  6.99%
15. CSc1ccc(NC(=O)NCC(O)C(C)C)cc1F (configuration not stated)  6.93%
16. CN1CCOC(CNCCCOc2ccc(C#N)cc2)C1 (configuration not stated)  6.91%
17. CNS(=O)(=O)c1ccc(CNC(=O)NCC2CCC2)cc1  6.26%
18. Cc1noc(C)c1CN1C(=O)[C@@H]2CC[C@H]1CN(Cc1ncc[nH]1)C2  5.85%
19. O=C(Cc1ccc2c(c1)CCO2)N1CCCC(n2cccn2)C1 (configuration not stated)  5.67%
20. c1cc(-c2nnc([C@H]3CCNC3)o2)ccn1  4.82%
21. Cc1ccc(C(C)(O)CNC(=O)c2sccc2Br)o1 (configuration not stated)  4.77%
22. Cc1cccnc1CN(C)c1ncnc2[nH]ccc12  4.77%
23. COc1ccc(-c2cn(CCSc3ncn[nH]3)nn2)cn1  3.36%
24. Cc1csc2cc(C(=O)NC3CCCC3)cnc12  3.13%
25. CCn1c(CN2CCCC2)nnc1C1CCN(Cc2ccccn2)CC1  3.11%
26. Cn1cnc2c(N3CCOCC3)nc(C3CCNCC3)cc21  2.98%
27. Cn1nc2c(cc1=O)CN(c1nc3ccccc3s1)CC2  2.89%
28. CCn1cc(S(=O)(=O)N2CCC3(CCCN(CC4CCC4)C3=O)C2)cn1 (configuration not stated)  2.45%
29. CCSc1ncc(-c2nccn2CCN(C)C)cn1  2.41%
30. CCc1nc2n(n1)CCCC2NC(=O)Nc1cccc(F)c1F (configuration not stated)  2.39%
31. CN1CCOC(CNC(=O)CCc2cc(F)ccc2F)C1 (configuration not stated)  2.32%
32. Cc1cc(C(=O)N2CCCC2c2nnc3n2CCCCC3)on1 (configuration not stated)  1.68%
33. O=C(N[C@H]1CCCC[C@@H]1O)c1ccc2nc(-c3ccccc3)[nH]c2c1  0.822%
34. CCN1CCOC(CNCc2cnc(N(CC)CC)s2)C1 (configuration not stated)  0.598%
35. CN(C)C(=O)CN1C[C@H]2CCN(c3ncccn3)CC[C@H]2S1(=O)=O  0.466%
36. COc1ccc(C2CCCN2C(=O)c2cc(C(C)C)on2)cc1 (configuration not stated)  0.462%
37. CNC(=O)c1cnc(C=Cc2ccc(O)c(OC)c2)s1  0.23%
38. CN(C)CCNC(=O)c1nc2c(o1)CN(C(=O)c1cccnc1)C2  0.109%
39. CN(C(=O)CNc1ccc(C#N)cc1)C1CCCCC1  0.0479%
40. Cc1ccc2[nH]c(CN(C)c3cc(CCN)nc(C)n3)nc2c1  0%
41. CN1C(=O)C(c2cccnc2)CC12CCN(C(=O)c1ccc[nH]1)CC2 (configuration not stated)  -0.19%
42. O=S(=O)(N1CCOCC1)N1CCCCC1CCn1cccn1 (configuration not stated)  -0.302%
43. O=C(NC1CCS(=O)(=O)C1)c1sccc1OC(F)F (configuration not stated)  -0.699%
44. O=C(NC1CC1)c1cccc(S(=O)(=O)NCCc2nc(C3CC3)no2)c1  -0.714%
45. COC(=O)c1cccc(-c2c[nH]c(C)n2)c1  -0.734%
46. Cc1ccc(C(=O)N2C[C@H]3CNC[C@H]3C2)cn1  -1.16%
47. Cc1nnn2c1COCC(CNC(=O)c1ccnnc1)C2 (configuration not stated)  -1.35%
48. Cc1cccc(CN2CCc3nnc(CN4CCCCC4)n3CC2)n1  -1.45%
49. CC(C(=O)NCCOc1ccc2c(c1)CCC2)n1cncn1 (configuration not stated)  -1.58%
50. COCCN(C)C(=O)Nc1ccn(-c2cccc(C(F)(F)F)c2)n1  -2.16%
51. COCc1ccccc1NC(=O)c1ccoc1  -2.17%
52. O=C(NCCN1CCOCC1)NCc1cccnc1-n1cccn1  -2.22%
53. O=C([C@@H]1CC[C@@H]2[C@@H](CCN2Cc2cccs2)O1)N1CCCCO1  -2.33%
54. CO[C@@H](C(=O)NC1CCOCC1)c1ccccc1  -2.43%
55. Fc1cnc(N2CC3(CCN(CC4CC4)C3)C2)nc1  -2.73%
56. CCOc1ccc(CN2CCCC(c3nn(C)c(=O)n3CC)C2)cn1 (configuration not stated)  -2.85%
57. CC(C)CS(=O)(=O)CC(=O)NC1CCCCNC1=O (configuration not stated)  -3.03%
58. O=C(C1CCOC1)N1CCc2ncnc(-c3cccnc3)c2CC1 (configuration not stated)  -3.13%
59. CC(C)CN1CCNC(=O)C12CCN(S(=O)(=O)c1ccc(F)cc1)CC2  -3.16%
60. Cn1nnnc1SCCNC(=O)C1CCN(C(=O)C2CCC2)CC1  -3.22%
61. CC(O)CC(C)(C)CNC(=O)Nc1cnn(-c2ccccc2F)c1 (configuration not stated)  -3.27%
62. Cc1nn(C)c(N2CCOCC2)c1CNCC1CCN(C2CC2)C1 (configuration not stated)  -3.32%
63. Cc1cccc2c1C(=O)NC(c1cnc(C3CCC3)s1)N2 (configuration not stated)  -3.33%
64. OCc1cn([C@@H]2c3ccccc3C3(CCNCC3)[C@H]2O)nn1  -3.45%
65. O=C(CCCc1ccccn1)N1CCSC2(CCCCC2)C1  -3.71%
66. COCCN1CC[C@H]2CN(Cc3ccc(C)s3)C[C@@H]2C1=O  -3.72%
67. Cc1cccc(N2CCC3(CCCC(=O)N3)CC2)n1  -3.8%
68. CCOc1ccc(NC(=O)NC2CCc3nc(C)nn3C2)cc1Cl (configuration not stated)  -3.81%
69. Cn1cc(NC(=O)N2CCCC2c2ccccn2)ccc1=O (configuration not stated)  -3.83%
70. CN(C(=O)c1cnc(N2CCOCC2)nc1)C1Cc2ccccc2C1  -3.97%
71. O=c1n(Cc2ccc(C(F)(F)F)cc2)nc2ncccn12  -4.06%
72. CCCOc1cc(C)c2c(c1C)C[C@H]([C@H](C)C(=O)O)CC2  -4.19%
73. CC(COc1ccccc1)NCc1nncn1C1CCCCC1 (configuration not stated)  -4.23%
74. CNC(=O)CNC(=O)c1ccc(-c2scnc2C)nc1  -4.26%
75. COCCN1C(=O)[C@@H]2CC[C@H]1CN(C(=O)Cc1ccc(O)c(Cl)c1)C2  -4.26%
76. CCN(CC)c1nc2sc(C(=O)N3CCNC(=O)C3)cc2s1  -4.29%
77. CNC(=O)c1cccc(NC(=O)NCc2ccc(SC)cc2)c1C  -4.44%
78. CC(=O)C1(c2ccccc2)CCN(C(=O)CC2CNCCO2)CC1 (configuration not stated)  -4.46%
79. CN(CCCNC(=O)CN1CCS(=O)(=O)CC1)c1ccccc1  -4.65%
80. CSCc1nc(CCNC(=O)C2CCCN(C(C)=O)C2)cs1 (configuration not stated)  -4.84%
81. COCC(C)(O)CNC(=O)c1cc(-c2ccc(F)cc2)nn1C (configuration not stated)  -5.1%
82. N#Cc1ccc(SCCC(=O)Nc2ccc(CC(N)=O)cc2)cc1  -5.25%
83. CCOC(=O)N1CCN(c2nc(N)c3ccccc3n2)CC1  -5.52%
84. COC(=O)c1occc1Cn1cc(Br)cn1  -5.63%
85. Cc1ccc(CNC2CCCN(Cc3noc(C4CC4)n3)C2)s1 (configuration not stated)  -6.01%
86. CCc1ncc(CN2CCCN(CC3CC3)C(C(C)C)C2)cn1 (configuration not stated)  -6.03%
87. COc1ccc(-c2nc(CN3CCCS3(=O)=O)co2)cc1  -6.24%
88. COc1ccccc1-c1ncc(CN2C[C@H](O)[C@@H](N3CCCC3)C2)s1  -6.34%
89. COc1cc(CNC(c2ccccc2)c2nccn2C)cc(OC)c1 (configuration not stated)  -6.69%
90. CCOCCNC(=O)c1cccc(Cn2nc(C)cc2C)c1  -7.69%
91. CC(C)Nc1ccc(-c2ccnc3c2ccn3C)nn1  -7.94%
92. C=C(C)COc1ccccc1NC(=O)N1CCCCC1CO (configuration not stated)  -8.06%
93. N#CCCN(Cc1cccnc1)C(=O)c1ccc(OCC2CC2)cc1  -8.17%
94. CN1CCCC1c1cncc(C(=O)NCC2CC2)n1 (configuration not stated)  -8.41%
95. Cc1noc(C)c1CN1C[C@@H](C(=O)O)[C@H](c2ccccc2)C1  -9.04%
96. CN(C)c1ncc(NC(=O)c2ccccc2C(F)(F)F)cn1  -9.66%
97. COc1cc(-n2cccc2)c(Cl)cc1C(N)=O  -10.4%
98. COc1ccc(C(=O)N(C)Cc2cc(C)on2)c(OC)c1  -11.3%
99. O=C(NCC1CCN(C(=O)c2ccoc2)CC1)c1ccccc1Br  -12.3%
100. Cc1nnc(NC(=O)c2c3c(nn2C2CCS(=O)(=O)C2)CCC3)s1 (configuration not stated)  -14.2%
101. CN(C)c1cc(C2CCCN2C(=O)c2ccc(=O)n(C)c2)ccn1 (configuration not stated)  -23.9%
102. O=C(c1ncccn1)N1C[C@@H]2CC[C@H](Oc3cccc(F)c3)[C@@H]2C1  -27.5%
103. Cc1cccc(NC(=O)c2ccc(OCc3nnnn3C)cc2)n1  -34.1%
104. O=C(NCC1CCCO1)c1csc(Cc2ccccc2)n1 (configuration not stated)  -110%
105. Cc1c(C(=O)N2CCCC(O)(CN(C)C)CC2)c2cc(O)ccc2n1C (configuration not stated)  -119%
106. Cn1cc(CN2CCc3c(nnn3C)C2COCc2ccccc2)cn1 (configuration not stated)  -126%
107. Cc1nc(CN2CCO[C@H]3CN(C(=O)c4cscn4)C[C@H]32)cs1  -128%
108. CN(C)C[C@@H]1OC[C@H]2CN(Cc3ccoc3)CC[C@H]21  -131%
109. O=C(NCC1CC1)[C@@H]1C[C@@H]2OCCN[C@@H]2C1  -131%
110. Cn1c2c(ccc1=O)CC(Nc1ncc(F)cn1)CC2 (configuration not stated)  -143%
111. COc1c(CNCc2cccnc2N2CCCCC2)c(C)nn1C  -151%
112. CC(C)N1CCC2(CC1)CN(C)C(=O)C[C@H]2C(F)(F)F  -160%
